Experimental data taken from ChEMBL document CHEMBL1287679, “Tuning hydrophobicity of highly cationic tetradecameric Gramicidin S analogues using adamantane amino acids” (Bioorg Med Chem, 2010).
Values after ≈ are worked out from the molar mass of the structure shown. Where a SMILES comes first, the peptide text is derived from it. [ ]: non-standard residue; d: D form. Orn = NCCC[C@H](N)C(=O)O

Columns and labels:
Enterococcus faecalis = assay: Antimicrobial activity against Enterococcus faecalis ATCC 29212 by broth dilution method; format: functional
Procedure, shortened: (§1)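 Stored at −70 °C, grown at 35 °C on Columbia sheep-blood agar, then suspended in physiological saline to OD 0.1 AU at 595 nm and diluted 100× in saline. 2 µL inoculum was added to 50 µL cation-adjusted Mueller Hinton II broth. Peptides in methanol (4 g/L stock) were diluted in water, then two-fold in broth (64–1 mg/L). Incubation was 35 °C for 24–48 h. MIC is the lowest concentration inhibiting growth.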

Escherichia coli = assay: Antimicrobial activity against Escherichia coli ATCC 25922 by broth dilution method; format: functional; procedure, shortened: as §1
Pseudomonas aeruginosa = assay: Antimicrobial activity against Pseudomonas aeruginosa ATCC 27853 by broth dilution method; format: functional; procedure, shortened: as §1
[1] = Therapeutic index, concentration required to achieve 100% hemolysis in erythrocyte to MIC for Staphylococcus aureus ATCC 29213; conditions: erythrocytes
Procedure, shortened: (§2)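 Therapeutic index was taken as the concentration for 100% haemolysis divided by MIC for the given strain.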

Staphylococcus aureus [2] = assay: Antimicrobial activity against methicillin-resistant Staphylococcus aureus N133 by broth dilution method; format: functional
Procedure, shortened: (§3)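 Frozen (−70 °C) stocks grown at 35 °C on Columbia sheep-blood agar, suspended in physiological saline to OD595 0.1, diluted 100×; 2 µL inoculum into 50 µL cation-adjusted Mueller Hinton II broth in 96-well plates. Peptides dissolved in methanol (4 g/L), diluted in water, two-fold serial dilutions in broth (64–1 mg/L). Incubation at 35 °C, 24–48 h; MIC = lowest concentration inhibiting growth.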

[3] = Therapeutic index, concentration required to achieve 100% hemolysis in erythrocyte to MIC for Escherichia coli ATCC 25922; conditions: erythrocytes; procedure, shortened: as §2
Staphylococcus aureus [4] = assay: Antimicrobial activity against community acquired methicillin-resistant Staphylococcus aureus isolate 1110301146 by broth dilution method; format: functional; procedure, shortened: as §3
Staphylococcus aureus [5] = assay: Antimicrobial activity against methicillin-resistant Staphylococcus aureus N229 by broth dilution method; format: functional; procedure, shortened: as §3
[6] = Toxicity in Erythrocyte assessed as concentration required to achieve 100% hemolysis after 4 hrs; format: cell-based
Procedure, shortened: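 Heparinized fresh blood was centrifuged (1000g, 10 min, 10 °C). Erythrocytes were washed three times in 0.85% saline and diluted to a 1/25 packed volume. Peptides were prepared as a 1.5 mM stock in 30% DMSO/0.5 mM saline and serially two-fold diluted in triplicate rows. 1% Triton-X served as the full-lysis control. Incubation was 37 °C for 4 h, then centrifugation; supernatant was read. Value is the concentration giving 100% lysis.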

Staphylococcus aureus [7] = assay: Antimicrobial activity against methicillin-resistant Staphylococcus aureus ATCC 49775 by broth dilution method; format: functional; procedure, shortened: as §3
Staphylococcus aureus [8] = assay: Antimicrobial activity against methicillin-resistant Staphylococcus aureus ATCC 43300 by broth dilution method; format: functional; procedure, shortened: as §3
Staphylococcus aureus [9] = assay: Antimicrobial activity against Staphylococcus aureus ATCC 29213 by broth dilution method; format: functional; procedure, shortened: as §3
Staphylococcus aureus [10] = assay: Antimicrobial activity against methicillin-resistant Staphylococcus aureus isolate 1110301981 by broth dilution method; format: functional; procedure, shortened: as §3
Bacillus cereus = assay: Antimicrobial activity against Bacillus cereus ATCC 11778 by broth dilution method; format: functional; procedure, shortened: as §1
[11] = tested on: Staphylococcus epidermidis; assay: Antimicrobial activity against Staphylococcus epidermidis ATCC 12228 by broth dilution method; format: functional; procedure, shortened: as §1

NCCC[C@@H]1NC(=O)[C@H](CC23CC4CC(CC(C4)C2)C3)NC(=O)[C@H](CCCN)NC(=O)[C@H](C23CC4CC(CC(C4)C2)C3)NC(=O)[C@H](CCCN)NC(=O)[C@@H]2CCCN2C(=O)[C@@H](Cc2ccccc2)NC(=O)[C@H](CCCN)NC(=O)[C@H](CC23CC4CC(CC(C4)C2)C3)NC(=O)[C@H](CCCN)NC(=O)[C@H](C23CC4CC(CC(C4)C2)C3)NC(=O)[C@H](CCCN)NC(=O)[C@@H]2CCCN2C(=O)[C@@H](Cc2ccccc2)NC1=O gave an MIC (Enterococcus faecalis) of 32 µg/mL (≈ 16.3 µM), an MIC (Escherichia coli) of 64 µg/mL (≈ 32.5 µM) and an MIC (Pseudomonas aeruginosa) of 64 µg/mL (≈ 32.5 µM). It also gave a selectivity ratio ([1]; read-out: Ratio) of 0.1, an MIC (Staphylococcus aureus [2]) of 32 µg/mL (≈ 16.3 µM) and a selectivity ratio [3] of 0.12. It also gave an MIC (Staphylococcus aureus [4]) of 32 µg/mL (≈ 16.3 µM), an MIC (Staphylococcus aureus [5]) of 32 µg/mL (≈ 16.3 µM) and an Activity [6] of 7.8 µM. It also gave an MIC (Staphylococcus aureus [7]) of 32 µg/mL (≈ 16.3 µM), an MIC (Staphylococcus aureus [8]) of 32 µg/mL (≈ 16.3 µM) and an MIC (Staphylococcus aureus [9]) of 64 µg/mL (≈ 32.5 µM). The MIC (Staphylococcus aureus [10]) was 32 µg/mL (≈ 16.3 µM), the MIC (Bacillus cereus) was 2 µg/mL (≈ 1.02 µM) and the MIC [11] was 32 µg/mL (≈ 16.3 µM).

CC(C)C[C@@H]1NC(=O)[C@H](CCCN)NC(=O)[C@H](C(C)C)NC(=O)[C@H](CCCN)NC(=O)[C@@H]2CCCN2C(=O)[C@@H](Cc2ccccc2)NC(=O)[C@H](CCCN)NC(=O)[C@H](CC23CC4CC(CC(C4)C2)C3)NC(=O)[C@H](CCCN)NC(=O)[C@H](C23CC4CC(CC(C4)C2)C3)NC(=O)[C@H](CCCN)NC(=O)[C@@H]2CCCN2C(=O)[C@@H](Cc2ccccc2)NC(=O)[C@H](CCCN)NC1=O showed an MIC (Enterococcus faecalis) of 8 µg/mL (≈ 4.49 µM), an MIC (Escherichia coli) of 16 µg/mL (≈ 8.98 µM) and an MIC (Pseudomonas aeruginosa) of 8 µg/mL (≈ 4.49 µM). The selectivity ratio ([1]; read-out: Ratio) was 3.9, the MIC (Staphylococcus aureus [2]) was 16 µg/mL (≈ 8.98 µM) and the selectivity ratio [3] was 3.9. For the same compound, the MIC (Staphylococcus aureus [4]) was 16 µg/mL (≈ 8.98 µM), the MIC (Staphylococcus aureus [5]) was 16 µg/mL (≈ 8.98 µM) and the Activity [6] was 31.3 µM. It also gave an MIC (Staphylococcus aureus [7]) of 16 µg/mL (≈ 8.98 µM), an MIC (Staphylococcus aureus [8]) of 16 µg/mL (≈ 8.98 µM) and an MIC (Staphylococcus aureus [9]) of 8 µg/mL (≈ 4.49 µM). For the same compound, the MIC (Staphylococcus aureus [10]) was 16 µg/mL (≈ 8.98 µM), the MIC (Bacillus cereus) was 1 µg/mL (≈ 0.561 µM) and the MIC [11] was 4 µg/mL (≈ 2.24 µM).

For CC(C)C[C@@H]1NC(=O)[C@H](CCCN)NC(=O)[C@H](C(C)C)NC(=O)[C@@H]2CCCN2C(=O)[C@@H](Cc2ccccc2)NC(=O)[C@H](CC(C)C)NC(=O)[C@H](CCCN)NC(=O)[C@H](C(C)C)NC(=O)[C@@H]2CCCN2C(=O)[C@@H](Cc2ccccc2)NC1=O [GRAMICIDIN S] (cyclo(L[dF]PV[Orn]L[dF]PV[Orn])), the MIC (Enterococcus faecalis) was 8 µg/mL (≈ 7.01 µM), the MIC (Escherichia coli) was 64 µg/mL (≈ 56.1 µM) and the MIC (Pseudomonas aeruginosa) was 32 µg/mL (≈ 28 µM). It also gave a selectivity ratio ([1]; read-out: TI) of 2, an MIC (Staphylococcus aureus [2]) of 16 µg/mL (≈ 14 µM) and a selectivity ratio [3] of 2. The MIC (Staphylococcus aureus [4]) was 16 µg/mL (≈ 14 µM), the MIC (Staphylococcus aureus [5]) was 8 µg/mL (≈ 7.01 µM) and the Activity [6] was 62.5 µM. The MIC (Staphylococcus aureus [7]) was 8 µg/mL (≈ 7.01 µM), the MIC (Staphylococcus aureus [8]) was 8 µg/mL (≈ 7.01 µM) and the MIC (Staphylococcus aureus [9]) was 32 µg/mL (≈ 28 µM). For the same compound, the MIC (Staphylococcus aureus [10]) was 16 µg/mL (≈ 14 µM), the MIC (Bacillus cereus) was 8 µg/mL (≈ 7.01 µM) and the MIC [11] was 8 µg/mL (≈ 7.01 µM).

Work on CC(C)[C@@H]1NC(=O)[C@H](CCCN)NC(=O)[C@@H]2CCCN2C(=O)[C@@H](Cc2ccccc2)NC(=O)[C@H](CCCN)NC(=O)[C@H](CC23CC4CC(CC(C4)C2)C3)NC(=O)[C@H](CCCN)NC(=O)[C@H](C23CC4CC(CC(C4)C2)C3)NC(=O)[C@H](CCCN)NC(=O)[C@@H]2CCCN2C(=O)[C@@H](Cc2ccccc2)NC(=O)[C@H](CCCN)NC(=O)[C@H](CC23CC4CC(CC(C4)C2)C3)NC(=O)[C@H](CCCN)NC1=O yielded an MIC (Enterococcus faecalis) of 8 µg/mL (≈ 4.27 µM), an MIC (Escherichia coli) of 32 µg/mL (≈ 17.1 µM) and an MIC (Pseudomonas aeruginosa) of 16 µg/mL (≈ 8.54 µM). It also gave a selectivity ratio ([1]; read-out: Ratio) of 1, an MIC (Staphylococcus aureus [2]) of 16 µg/mL (≈ 8.54 µM) and a selectivity ratio [3] of 1. The MIC (Staphylococcus aureus [4]) was 32 µg/mL (≈ 17.1 µM), the MIC (Staphylococcus aureus [5]) was 16 µg/mL (≈ 8.54 µM) and the Activity [6] was 15.6 µM. For the same compound, the MIC (Staphylococcus aureus [7]) was 16 µg/mL (≈ 8.54 µM), the MIC (Staphylococcus aureus [8]) was 16 µg/mL (≈ 8.54 µM) and the MIC (Staphylococcus aureus [9]) was 16 µg/mL (≈ 8.54 µM). The MIC (Staphylococcus aureus [10]) was 16 µg/mL (≈ 8.54 µM), the MIC (Bacillus cereus) was 4 µg/mL (≈ 2.13 µM) and the MIC [11] was 4 µg/mL (≈ 2.13 µM).

With CC(C)C[C@@H]1NC(=O)[C@H](CCCN)NC(=O)[C@H](C(C)C)NC(=O)[C@H](CCCN)NC(=O)[C@@H]2CCCN2C(=O)[C@@H](Cc2ccccc2)NC(=O)[C@H](CCCN)NC(=O)[C@H](CC23CC4CC(CC(C4)C2)C3)NC(=O)[C@H](CCCN)NC(=O)[C@H](C(C)C)NC(=O)[C@H](CCCN)NC(=O)[C@@H]2CCCN2C(=O)[C@@H](Cc2ccccc2)NC(=O)[C@H](CCCN)NC1=O the MIC (Enterococcus faecalis) was 32 µg/mL (≈ 18.9 µM), the MIC (Escherichia coli) was 16 µg/mL (≈ 9.47 µM) and the MIC (Pseudomonas aeruginosa) was 16 µg/mL (≈ 9.47 µM). The selectivity ratio ([1]; read-out: Ratio) was 7.8, the MIC (Staphylococcus aureus [2]) was 8 µg/mL (≈ 4.73 µM) and the selectivity ratio [3] was 7.8. The MIC (Staphylococcus aureus [4]) was 16 µg/mL (≈ 9.47 µM), the MIC (Staphylococcus aureus [5]) was 16 µg/mL (≈ 9.47 µM) and the Activity [6] was 125 µM. It also gave an MIC (Staphylococcus aureus [7]) of 8 µg/mL (≈ 4.73 µM), an MIC (Staphylococcus aureus [8]) of 8 µg/mL (≈ 4.73 µM) and an MIC (Staphylococcus aureus [9]) of 16 µg/mL (≈ 9.47 µM). For the same compound, the MIC (Staphylococcus aureus [10]) was 8 µg/mL (≈ 4.73 µM), the MIC (Bacillus cereus) was 8 µg/mL (≈ 4.73 µM) and the MIC [11] was 8 µg/mL (≈ 4.73 µM).
